This is an account of results in ChEMBL document CHEMBL1129983, “Synthesis and structure-activity relationships of carboxylated chalcones: a novel series of CysLT1 (LTD4) receptor antagonists” (J Med Chem, 1997).

For experiment [1], the target named is T1, Cysteinyl leukotriene receptor 1 (Cavia porcellus) (UniProt Q2NNR5).
T1 sequence (whole entry): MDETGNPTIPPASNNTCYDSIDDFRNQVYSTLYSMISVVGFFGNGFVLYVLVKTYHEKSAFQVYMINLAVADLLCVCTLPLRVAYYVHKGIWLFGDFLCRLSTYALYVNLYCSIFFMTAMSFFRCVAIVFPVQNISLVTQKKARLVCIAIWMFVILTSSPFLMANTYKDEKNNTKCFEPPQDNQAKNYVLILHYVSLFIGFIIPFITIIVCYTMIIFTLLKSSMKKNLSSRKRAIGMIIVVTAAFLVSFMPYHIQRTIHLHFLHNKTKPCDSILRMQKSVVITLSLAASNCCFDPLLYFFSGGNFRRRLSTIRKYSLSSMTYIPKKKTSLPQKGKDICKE
As to the kind of experiment: Percent inhibition against Cysteinyl leukotriene D4 receptor in guinea pig lung membranes using [3H]LTD4 4 at 10 e-5 M. Format: cell membranes. Conditions: Membrane. In outline: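 Same [3H]LTD4 (0.2 nM) filtration binding with guinea pig lung membranes, PIPES pH 7.5, 22 °C, 30 min. Percent inhibition = (maximum binding − counts at highest drug concentration) / maximum binding × 100.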

Experiment [2] deals with Cavia porcellus. In words: Inhibition of LTD4 induced increase of vascular permeability after injection of 10 ng/site at 10 mg/kg intraperitoneally. Format: functional. The following applies: ip, route intraperitoneal. The procedure, abridged:
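Male Hartley guinea pigs (~300 g), fasted 24 h with water available, dosed ip at 10 mg/kg in 0.5% carboxymethylcellulose or saline. One hour later Evans blue 50 mg/kg iv, then LTD4 intradermally on the back. Dorsal skin removed 30 min later, dye extracted and quantified. Reported as percent inhibition versus control.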

For experiment [3], the species on record is Cavia porcellus. As to the kind of experiment: Inhibition of LTD4 induced contraction of guinea pig ileum. Format: functional. The procedure, abridged:
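Male guinea pig ileum segments (2 cm), 20 mL organ bath, Tyrode's with atropine and pyrilamine (10⁻⁶ M each), 29 °C, 95% O2/5% CO2, 1.0 g resting tension, isotonic recording. Compounds in DMSO (10⁻⁵ to 3 × 10⁻⁹ M) preincubated 30 min; indomethacin 10⁻⁶ M added 10 min before 10⁻⁸ M LTD4. IC50 from percent inhibition across concentrations.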

The species entered for experiment [4] is Cavia porcellus. In words: Inhibition of ovalbumin-induced contraction (10 ng/mL) of guinea pig trachea at 10 uM. Format: functional. In outline: (§1)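 Ovalbumin-sensitized male Hartley guinea pigs (2 mg ip, ≥2 weeks prior). Tracheal ring strips in Krebs with 3 µM indomethacin, 37 °C, 95% O2/5% CO2, 0.5 g tension, 60 min equilibration. Drug 10 µM preincubated 30 min, then ovalbumin challenge for 20–60 min, followed by 10 µM carbachol. Antigen response expressed as percent of the carbachol contraction.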

The target of experiment [5] is Cysteinyl leukotriene receptor 1 (Cavia porcellus). As to the kind of experiment: Displacement of [3H]LTD4 from Cysteinyl leukotriene D4 receptor in guinea pig lung membranes. On the technique in general: Loss of bound radioactivity is the signal in a displacement assay; it reports binding, not function.
For experiment [6], the system named is Cavia porcellus. As to the kind of experiment: Inhibition of LTD4 induced increase of vascular permeability after injection of 10 ng/site at […] intraperitoneally. It counts as functional.
Experiment [7] is filed under the species Cavia porcellus. As to the kind of experiment: Inhibition of ovalbumin-induced contraction (10 ng/mL) of guinea pig trachea at 10 uM. Format: functional. In outline:
as §1

In the case of `O=C(/C=C/c1ccc(OCc2ccc3ccccc3c2)cc1)c1cc(-c2nn[nH]n2)ccc1O`, the inhibition in experiment [1] amounted to 4%. In experiment [2], `O=C(/C=C/c1ccc(OCc2ccc3ccccc3n2)cc1)c1cc(-c2nn[nH]n2)ccc1O` came in with an inhibition in vivo at 10 mg/kg of 72%. For the same molecule, the IC50 in experiment [3] was 240 nM. The Inhibition in experiment [4] is given as 52%. Take `CCOCCn1c(COc2ccc(/C=C/C(=O)c3cc(-c4nn[nH]n4)ccc3O)cc2)nc2ccccc21`: the Kd in experiment [5] came to 527 nM. As for `N#Cc1ccc(O)c(C(=O)/C=C/c2cccc(OCc3ccc4ccccc4n3)c2)c1`, the inhibition in experiment [1] worked out at 38%. With `CCCCOc1ccc(C(=O)O)cc1C(=O)/C=C/c1ccc(OCc2ccc3ccccc3n2)cc1`, the inhibition in experiment [1] is 42%. In experiment [3], `O=C(/C=C/c1cccc(/C=C/c2ccc3ccccc3n2)c1)c1cc(-c2nn[nH]n2)ccc1O` showed a half-inhibitory concentration (IC50) of 46 nM. In experiment [5], this molecule registered a Kd of 21 nM. Regarding `CCOCCn1c(COc2cccc(/C=C/C(=O)c3cc(Cl)cc(C(=O)O)c3O)c2)nc2ccccc21`, in experiment [5], the dissociation constant (Kd) was determined as 10500 nM. Still for that read-out and setting: in the case of `O=C(O)COc1ccc(C(=O)/C=C/c2cccc(/C=C/c3ccc4ccccc4n3)c2)c(O)c1` it was 204 nM; in that of `O=C(O)c1cccc(C(=O)/C=C/c2ccc(OCc3ccc4ccccc4n3)cc2)c1O`, 307 nM.

Molecule `O=C(O)c1ccc(O)c(C(=O)/C=C/c2ccccc2OCc2ccccc2)c1` gave an inhibition in experiment [1] of 0%. The same measure, in the same setting: as for `O=C(O)c1ccc(O)c(C(=O)/C=C/c2ccccc2OCc2ccc3ccccc3n2)c1`, the figure is 18%. In experiment [5], `COc1ccc(C(=O)O)cc1C(=O)/C=C/c1ccc(OCc2ccc3ccccc3n2)cc1` returned a Kd of 188 nM. Still for that read-out and setting: in the case of `O=C(O)c1cc(Br)cc2c(=O)cc(-c3ccc4ccccc4n3)oc12` it was 14800 nM; in that of `CCOCCn1c(COc2cccc(/C=C/C(=O)c3cc(-c4nn[nH]n4)ccc3O)c2)nc2ccccc21`, 8850 nM.

On to `O=C(Nc1cccc2c(=O)cc(-c3nnn[nH]3)oc12)c1ccc(OCCCCc2ccccc2)cc1`, for which the results for the Inhibition in experiment [6] and in experiment [4] were 100% and 80%, respectively. In experiment [5], `O=C(/C=C/c1cccc(/C=C/c2ccc3ccccc3n2)c1)c1cc(Cl)cc(-c2nn[nH]n2)c1O` showed a Kd of 828 nM. Regarding `O=C(/C=C/c1cccc(/C=C/c2ccc3ccccc3n2)c1)c1cc(OCc2nn[nH]n2)ccc1O`, in experiment [3], the midpoint of inhibition, the IC50, lay at 23 nM. This molecule displayed an Inhibition in experiment [7] of 0%. Turning to `O=C(O)c1cc(Br)cc(C(=O)/C=C/c2cccc(OCc3ccc4ccccc4n3)c2)c1O`, in experiment [5], the Kd is reported as 205 nM. Same read-out and setting: in the case of `O=C(O)c1cc(F)cc(C(=O)/C=C/c2ccc(OCc3ccc4ccccc4n3)cc2)c1O` it was 396 nM. As to `CCOC(=O)c1ccc(O)c(C(=O)/C=C/c2ccc(OCc3ccc4ccccc4n3)cc2)c1`, the inhibition in experiment [1] is 16%. The same measure, in the same setting: in the case of `O=C(O)c1ccc(O)c(C(=O)/C=C/c2ccc(OCc3ccccc3)cc2)c1` it was 23%.

In experiment [5], `CCOCCn1c(COc2ccc(/C=C/C(=O)c3ccc(C(=O)O)cc3O)cc2)nc2ccccc21` yielded a Kd of 62400 nM. Same read-out and setting: as for `O=C(O)c1cc(Cl)cc(C(=O)/C=C/c2ccc(OCc3ccc4ccccc4n3)cc2)c1O`, the figure is 732 nM. Regarding `O=C(O)c1cc(Cl)cc(C(=O)/C=C/c2cccc(/C=C/c3ccc4ccccc4n3)c2)c1O`, the inhibition in vivo at 10 mg/kg in experiment [2] is < 10%. Further, it took 360 nM to reach half-maximal inhibition in experiment [3] (IC50). In turn, `O=C(O)c1cc(Br)cc(C(=O)/C=C/c2ccc(OCc3ccc4ccccc4n3)cc2)c1O` returned a Kd in experiment [5] of 2100 nM.

Turning to `CC(C)(C)c1cc(C(=O)O)c(O)c(C(=O)/C=C/c2cccc(/C=C/c3ccc4ccccc4n3)c2)c1`, the equilibrium dissociation constant (Kd) in experiment [5] is 208 nM. As to `O=C(O)c1ccc(O)c(C(=O)/C=C/c2ccc3ccccc3n2)c1`, the Kd in experiment [5] is given as 11100 nM.

Consider `O=C(O)COc1ccc(O)c(C(=O)/C=C/c2cccc(/C=C/c3ccc4ccccc4n3)c2)c1`, for which, in experiment [5], the Kd stood at 175 nM.

The molecule `COC(=O)c1ccc(OC)c(C(=O)/C=C/c2ccc(OCc3ccc4ccccc4n3)cc2)c1` gave a Kd in experiment [5] of 357 nM. In the case of `Cn1c(COc2ccc(/C=C/C(=O)c3cc(-c4nn[nH]n4)ccc3O)cc2)nc2ccccc21`, the IC50 in experiment [3] was 190 nM. As for `N#Cc1ccc(C(=O)/C=C/c2ccc(OCc3ccc4ccccc4n3)cc2)cc1`, the inhibition in experiment [1] stood at 9%. Regarding `O=C(/C=C/c1ccc(/C=C/c2ccc3ccc(Cl)cc3n2)cc1)c1cc(-c2nn[nH]n2)ccc1O`, in experiment [5], the Kd turned out to be 239 nM. Still for that read-out and setting: in the case of `O=C(O)c1ccc(C(=O)/C=C/c2cccc(OCc3ccc4ccccc4n3)c2)c(O)c1` it was 928 nM; in that of `O=C(O)c1ccc(O)c(C(=O)/C=C/c2ccc(/C=C/c3ccc4ccccc4n3)cc2)c1`, 585 nM. The same measure, in the same setting: as for `O=C(O)c1cccc(C(=O)/C=C/c2ccc(/C=C/c3ccc4ccccc4n3)cc2)c1O`, the figure is 200 nM. Molecule `N#Cc1ccc(C(=O)/C=C/c2cccc(OCc3ccc4ccccc4n3)c2)cc1` registered an inhibition in experiment [1] of 7%. In turn, `N#Cc1cc(Cl)cc(C(=O)/C=C/c2cccc(/C=C/c3ccc4ccccc4n3)c2)c1O` showed a dissociation constant Kd in experiment [5] of 449 nM. As to `O=C(/C=C/c1ccc(OCc2nccs2)cc1)c1cc(-c2nn[nH]n2)ccc1O`, the Kd in experiment [5] stood at 233 nM. Molecule `CCCc1c(OCC(O)COc2ccc3c(=O)cc(C(=O)O)oc3c2CCC)ccc(C(C)=O)c1O` (stereo not given) [FPL-55712] showed an Inhibition in experiment [7] of 38%. As for `O=C(/C=C/c1cccc(OCc2ccc3ccccc3c2)c1)c1cc(-c2nn[nH]n2)ccc1O`, in experiment [5], the Kd stood at 19200 nM.

As to `N#Cc1ccc(O)c(C(=O)/C=C/c2ccc(OCc3ccc4ccccc4n3)cc2)c1`, the equilibrium dissociation constant (Kd) in experiment [5] was 4310 nM. On the same count and under the same terms, as for `O=C(/C=C/c1cccc(OCc2ccc3ccccc3n2)c1)c1cc(-c2nn[nH]n2)ccc1O`, the figure is 209 nM.

In experiment [5], `O=C(O)c1cc(F)cc(C(=O)/C=C/c2cccc(/C=C/c3ccc4ccccc4n3)c2)c1O` displayed a Kd of 140 nM. As for `O=C(O)c1cccc(C(=O)/C=C/c2cccc(/C=C/c3ccc4ccccc4n3)c2)c1O`, in experiment [2], the inhibition in vivo at 10 mg/kg is < 10%. The molecule further gave an IC50 in experiment [3] of 52 nM. In addition, the Inhibition in experiment [4] is given as 0%. Also, the Kd in experiment [5] is 26 nM.

For the molecule `O=C(/C=C/c1ccc(OCc2ccc3ccc(Cl)cc3n2)cc1)c1cc(-c2nn[nH]n2)ccc1O`, the dissociation constant (Kd) in experiment [5] amounted to 196 nM. Still for that read-out and setting: in the case of `O=C(O)c1ccc(C(=O)/C=C/c2ccc(OCc3ccc4ccccc4n3)cc2)c(O)c1` it was 1210 nM.

As a reminder, the inhibition is the percentage by which the read-out fell short of the control. A lower inhibition goes with little suppression. Usually inhibition in vivo stands for how much of the control response was suppressed. Lower therefore signals little suppression. By IC50 is commonly meant the concentration at which inhibition is half-maximal. The Inhibition is how much of the control response was suppressed. Higher therefore signals strong suppression. One may read the Kd as the free concentration of one partner at which half of the binding sites on the other are occupied at equilibrium, for simple one-to-one binding. A higher Kd goes with weaker binding.
